# Laboratory results: publication PMC12484386 (Journal of Clinical Pharmacology, 2025)
# Experiments:
# Renal impairment study = format: in vivo, human
# Method in brief: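 Renal function by Cockcroft-Gault. Parent and M11 plasma predose to 240 h by LC-MS/MS (1.00-750 ng/mL); unbound fraction by equilibrium dialysis at 4 h. Ln-parameters by one-way ANOVA; GMR with 90% CI.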
# plasma protein = settings: cited from earlier work
# [1] = Safety and tolerability, hepatic impairment study; format: in vivo, human
# [2] = single oral 5 mg radiolabeled fruquintinib, healthy volunteers; cited from earlier work
# [3] = cited from earlier work
# [4] = cited from earlier work; remark: listed apart in the source
# HSA = HSA (Homo sapiens, UniProt P02768); experiment: Separate in vitro equilibrium dialysis study, binding to HSA; format: in vitro ADME; settings: HSA (human serum albumin)
# [5] = Plasma protein binding in human plasma at 1-10 µM; format: in vitro ADME
# Hepatic impairment study = format: in vivo, human
# Method in brief: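 Open-label single oral dose after ≥10 h overnight fast, held to 2 h postdose: Child-Pugh B (n=8) 2 mg; matched normal hepatic function (n=8) 5 mg. Parent and M11 plasma sampled predose to 240 h by validated LC-MS/MS (1.00-750 ng/mL). Data dose-normalized to 5 mg. Ln-transformed parameters by one-way ANOVA, cohort fixed; GMR and 90% CI back-transformed; unbound parameters analysed likewise.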
# AAG = experiment: Separate in vitro equilibrium dialysis study, binding to AAG; format: in vitro ADME; settings: AAG (alpha-1-acid glycoprotein)
# [6] = Safety and tolerability, renal impairment study; format: in vivo, human
# [7] = cited from earlier work; remark: listed apart in the source
# [8] = moderate renal impairment vs normal renal function
# [9] = severe renal impairment compared with normal renal function
# [10] = severe renal impairment vs normal renal function
# [11] = moderate hepatic impairment vs normal hepatic function
# Sequence of HSA (P02768 25-609): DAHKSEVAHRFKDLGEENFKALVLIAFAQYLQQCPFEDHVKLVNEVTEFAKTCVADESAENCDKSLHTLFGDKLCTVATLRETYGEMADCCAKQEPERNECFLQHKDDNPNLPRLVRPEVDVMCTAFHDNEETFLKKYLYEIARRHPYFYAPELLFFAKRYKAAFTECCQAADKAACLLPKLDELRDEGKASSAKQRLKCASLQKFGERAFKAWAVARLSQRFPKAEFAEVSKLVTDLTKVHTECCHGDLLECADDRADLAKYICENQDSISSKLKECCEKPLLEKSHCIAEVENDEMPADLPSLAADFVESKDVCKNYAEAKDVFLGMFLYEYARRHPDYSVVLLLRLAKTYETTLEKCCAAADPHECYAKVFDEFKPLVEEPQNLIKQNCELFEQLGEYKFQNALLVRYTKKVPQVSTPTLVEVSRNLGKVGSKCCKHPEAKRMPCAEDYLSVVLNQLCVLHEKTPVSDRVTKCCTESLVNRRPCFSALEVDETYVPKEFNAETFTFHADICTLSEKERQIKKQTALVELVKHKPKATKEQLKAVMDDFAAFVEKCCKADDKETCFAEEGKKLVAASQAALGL
structure (smiles),measurement,setting,value
CNC(=O)c1c(C)oc2cc(Oc3ncnc4cc(OC)c(OC)cc34)ccc12 [fruquintinib],"CL/F, mean (SD)","Renal impairment study; moderate renal impairment (CrCl 30-59 mL/min), N = 8, single oral 5 mg",14.2 mL/min
same,"difference across Cmax, AUC0-t, and AUC0-inf",Renal impairment study; moderate renal impairment compared with normal renal function,less than 8%
same,LS GMR DN AUC0-inf [90% CI],Renal impairment study; [8],1.07
same,LS GMR DN AUC0-t [90% CI],Renal impairment study; [8],1.06
same,LS GMR DN Cmax [90% CI],Renal impairment study; [8],0.95
same,"CL/F, mean (SD)","Renal impairment study; normal renal function, N = 8, single oral 5 mg",15.0 mL/min
same,"CL/F, mean (SD)","Renal impairment study; severe renal impairment (CrCl 15-29 mL/min), N = 8, single oral 2 mg",15.0 mL/min
same,difference in AUCs,Renal impairment study; [9],less than 3%
same,dose-normalized Cmax lower,Renal impairment study; [9],approximately 11%
same,LS GMR DN AUC0-inf [90% CI],Renal impairment study; [10],1.01
same,LS GMR DN AUC0-t [90% CI],Renal impairment study; [10],0.97
same,LS GMR DN Cmax [90% CI],Renal impairment study; [10],0.89
same,protein binding in human plasma,plasma protein,approximately 95%
same,participants with treatment emergent adverse events (TEAEs),"[1]; 4 of the 16 participants, all TEAEs in moderate hepatic impairment",25.0%
same,tolerability,"[1]; both studies, single dose 2 or 5 mg",generally well tolerated
same,participants with treatment-related TEAEs,"[1]; hepatic impairment study, three of 16 participants",18.8%
same,participants with dizziness,"[1]; moderate hepatic impairment, one of 8, grade 1, nonserious, related",12.5%
same,participants with urinary tract infection,"[1]; moderate hepatic impairment, one of 8, grade 2, nonserious, not related",12.5%
same,dose recovered in feces,[2],30%
same,dose recovered in urine,[2],approximately 60%
same,dose recovered unchanged in feces,[2],5%
same,dose recovered unchanged in urine,[2],0.5%
same,elimination half-life (t1/2),[3],approximately 42 h
same,weight-normalized apparent clearance,[3],approximately 0.17 mL/min/kg
same,time to steady-state concentrations,[3]; consecutive QD dosing,14 days
same,median time to maximum plasma concentration (Tmax),"[3]; oral administration, patients with cancer",approximately 2 h
same,accumulation at steady-state,"[3]; relative to a single dose, QD dosing",approximately 4 fold
same,inter-individual variability in apparent oral clearance,[4],26%
same,impact of mild to moderate renal impairment and mild hepatic impairment on PK,[4]; population PK analysis,no clinically meaningful impact
same,fraction unbound at 0.1 µM,HSA,0.0565
same,fraction unbound at 1 µM,HSA,0.0635
same,fraction unbound at 10 µM,HSA,0.0627
same,fraction unbound at 1 µM,[5],0.046
same,fraction unbound at 3 µM,[5],0.047
same,fraction unbound at 10 µM,[5],0.047
same,"CL/F, mean (SD)","Hepatic impairment study; moderate hepatic impairment (Child-Pugh B), N = 8, single oral 2 mg",17.4 mL/min
same,difference in dose-normalized Cmax,Hepatic impairment study; moderate hepatic impairment compared with normal hepatic function,less than 5%
same,AUCs lower,"Hepatic impairment study; moderate hepatic impairment compared with normal hepatic function, dose normalized",approximately 10%
same,LS GMR DN AUC0-inf [90% CI],Hepatic impairment study; [11],0.91
same,LS GMR DN AUC0-t [90% CI],Hepatic impairment study; [11],0.89
same,LS GMR DN Cmax [90% CI],Hepatic impairment study; [11],1.04
same,"CL/F, mean (SD)","Hepatic impairment study; normal hepatic function, N = 8, single oral 5 mg",15.3 mL/min
same,fraction unbound at 0.1 µM,AAG,0.356
same,fraction unbound at 1 µM,AAG,0.358
same,fraction unbound at 10 µM,AAG,0.413
same,participants with TEAEs,[6]; 3 of the 24 participants,12.5%
same,participants with headache,"[6]; moderate renal impairment, one of eight, grade 1, nonserious, not related",12.5%
same,participants with hypoglycemia,"[6]; moderate renal impairment, one of eight, grade 3, nonserious, not related",12.5%
same,participants with eye pruritis and periorbital edema,"[6]; normal renal function, one of eight, grade 1, nonserious, not related",12.5%
same,change in fruquintinib exposure,"[7]; co-administration with itraconazole, a strong CYP3A inhibitor",did not result in clinically meaningful change
same,reduction of fruquintinib exposure,"[7]; concurrent use of rifampin, a strong metabolic enzyme inducer",approximately 65%
